Measured values from ChEMBL document CHEMBL4020714, “Design, synthesis, and evaluation of curcumin derivatives as Nrf2 activators and cytoprotectors against oxidative death” (Eur J Med Chem, 2017).
Activity calls are given as the source filed them. The rule behind the calls is not given here.

Experiments:
Assay type in all cases: cell-based
[1] = target: T1, Nuclear factor erythroid 2-related factor 2 (Homo sapiens) (UniProt Q16236); experiment: Activation of Nrf2 in human HepG2 cells assessed as increase in cytosolic Nrf2 expression level at 5 uM after 1 to 6 hrs by Western blot analysis
T1 sequence (whole entry): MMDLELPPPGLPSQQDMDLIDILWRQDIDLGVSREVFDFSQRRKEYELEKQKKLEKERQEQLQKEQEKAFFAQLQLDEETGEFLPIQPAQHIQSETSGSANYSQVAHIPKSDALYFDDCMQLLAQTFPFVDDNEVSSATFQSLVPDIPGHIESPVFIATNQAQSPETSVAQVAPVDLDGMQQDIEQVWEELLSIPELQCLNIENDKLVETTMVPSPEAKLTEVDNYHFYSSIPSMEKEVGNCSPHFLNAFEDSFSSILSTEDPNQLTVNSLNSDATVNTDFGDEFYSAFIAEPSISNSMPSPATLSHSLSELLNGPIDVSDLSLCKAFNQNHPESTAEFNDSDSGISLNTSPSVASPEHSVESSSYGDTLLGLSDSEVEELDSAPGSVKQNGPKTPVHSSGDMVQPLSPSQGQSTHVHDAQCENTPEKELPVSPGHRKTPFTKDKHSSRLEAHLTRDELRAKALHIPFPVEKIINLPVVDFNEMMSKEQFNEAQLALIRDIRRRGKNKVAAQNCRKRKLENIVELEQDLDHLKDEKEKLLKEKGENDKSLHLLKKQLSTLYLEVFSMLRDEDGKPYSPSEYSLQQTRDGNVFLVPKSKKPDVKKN
In short: (§1)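 HepG2 cells (2×10^6/well) treated at the indicated concentrations and times. Whole-cell lysates, or nuclear and cytoplasmic fractions, are prepared and quantified by BCA. Samples are run at 40 μg/lane on 12% SDS-PAGE, transferred to nitrocellulose, probed with specific antibodies and HRP secondary (1/5000), and detected by ECL. Where used, LY294002 (15 μM), SP600125 (25 μM) or DTT (400 μM) is added 1 h before compound.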

[2] = target: T1, Nuclear factor erythroid 2-related factor 2 (Homo sapiens); experiment: Activation of Nrf2 in human HepG2 cells assessed as increase in HO-1 expression level after 24 hrs by Western blot analysis; in short: as §1
[3] = target: Kelch-like ECH-associated protein 1 (Homo sapiens) (UniProt Q14145); experiment: Induction of keap1-dependent Nrf2 stabilization in human HepG2 cells assessed as prolonged half life of Nrf2 at 5 uM pretreated for 3 hrs followed by coincubation with 5 ug/ml cycloheximide for 24 hrs by Western blot analysis relative to control
Kelch-like ECH-associated protein 1 (Homo sapiens), sequence (Q14145 whole entry): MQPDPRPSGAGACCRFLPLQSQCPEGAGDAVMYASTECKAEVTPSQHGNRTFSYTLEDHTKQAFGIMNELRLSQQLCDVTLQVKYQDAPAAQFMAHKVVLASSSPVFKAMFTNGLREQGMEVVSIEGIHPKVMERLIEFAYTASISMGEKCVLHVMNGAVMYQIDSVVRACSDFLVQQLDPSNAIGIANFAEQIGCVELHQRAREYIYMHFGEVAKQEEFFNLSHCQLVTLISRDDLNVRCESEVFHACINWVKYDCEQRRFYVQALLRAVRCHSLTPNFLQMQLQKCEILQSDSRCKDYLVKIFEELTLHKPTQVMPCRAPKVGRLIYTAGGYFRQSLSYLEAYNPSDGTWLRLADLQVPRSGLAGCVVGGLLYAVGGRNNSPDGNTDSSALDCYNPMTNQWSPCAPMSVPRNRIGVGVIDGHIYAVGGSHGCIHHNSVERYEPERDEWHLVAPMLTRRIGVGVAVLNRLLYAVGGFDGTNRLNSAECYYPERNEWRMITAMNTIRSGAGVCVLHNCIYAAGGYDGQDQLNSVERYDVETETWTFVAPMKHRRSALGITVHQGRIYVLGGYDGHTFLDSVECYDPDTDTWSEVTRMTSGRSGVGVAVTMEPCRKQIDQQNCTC
In short: (§2)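 HepG2 cells pretreated with or without 5 μM compound for 3 h, then given 5 μg/mL cycloheximide for the indicated periods (up to 24 h). Total lysates are immunoblotted for Nrf2. Half-life is obtained by fitting a single-phase decay model.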

[4] = target: T1, Nuclear factor erythroid 2-related factor 2 (Homo sapiens); experiment: Activation of Nrf2 in human HepG2 cells assessed as increase in Nrf2 expression level after 3 hrs by Western blot analysis; in short: as §1
[5] = target: T1, Nuclear factor erythroid 2-related factor 2 (Homo sapiens); experiment: (§3) Activation of Nrf2 in human HepG2 cells assessed as cytoprotection against t-BHP-induced oxidative cell death at 5 uM incubated for 24 hrs followed by compound removal with subsequent incubation with 900 uM of t-BHP for 6 hrs in presence of 10 uM GCL inhibitor BSO for 1 hr prior to compound treatment by MTT assay
In short: (§4)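 HepG2 cells (5×10^3/well) seeded and grown 24 h in 1640 medium with 10% FBS at 37 °C and 5% CO2. Compound is added for 24 h, then removed, and cells are challenged with 900 μM t-BHP for 6 h at 37 °C. MTT (0.5 mg/mL) is added for 4 h, formazan dissolved in DMSO, and absorbance read at 570 nm. Where used, inhibitors are added 1 h before compound. Mean ± SD of three independent experiments.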

[6] = target: T1, Nuclear factor erythroid 2-related factor 2 (Homo sapiens); experiment: as §3, with “15” for “10”, “PI3K/Akt” for “GCL”, “LY294002” for “BSO”; in short: as §4
[7] = target: Kelch-like ECH-associated protein 1 (Homo sapiens) (UniProt Q14145); experiment: Induction of keap1-dependent Nrf2 stabilization in human HepG2 cells assessed as upregulation of total Nrf2 expression at 5 uM by Western blot analysis; details: TDE = time-dependent effect; in short: as §1
[8] = target: T1, Nuclear factor erythroid 2-related factor 2 (Homo sapiens); experiment: Activation of Nrf2 in human HepG2 cells assessed as increase in GCLM expression level after 24 hrs by Western blot analysis; in short: as §1
[9] = target: T1, Nuclear factor erythroid 2-related factor 2 (Homo sapiens); experiment: Activation of Nrf2 in human HepG2 cells assessed as increase in GCLM expression level at 5 uM by Western blot analysis; details: TDE = time-dependent effect; in short: as §1
[10] = target: T1, Nuclear factor erythroid 2-related factor 2 (Homo sapiens); experiment: Activation of Nrf2 in human HepG2 cells assessed as increase in GCLC expression level at 5 uM in presence of 15 uM PI3K/Akt inhibitor LY294002 for 1 hr prior to compound treatment by Western blot analysis; in short: as §1
[11] = target: T1, Nuclear factor erythroid 2-related factor 2 (Homo sapiens); experiment: as §3, with “400” for “10”, “metal ion chelator EDTA” for “GCL inhibitor BSO”
[12] = target: T1, Nuclear factor erythroid 2-related factor 2 (Homo sapiens); experiment: Activation of Nrf2 in human HepG2 cells assessed as increase in HO-1 expression level at 5 uM in presence of 25 uM JNK inhibitor SP600125 for 1 hr prior to compound treatment by Western blot analysis; in short: as §1
[13] = target: Keap1/Nrf2 (Homo sapiens) (UniProt Q16236+Q14145); experiment: Inhibition of Keap1/Nrf2 interaction in human HepG2 cells assessed as decrease in Keap1 expression level after 3 hrs in presence of DTT for 1 hr prior to compound treatment by Western blot analysis; in short: as §1
Keap1/Nrf2 (Homo sapiens), sequence (Q14145 whole entry, looked up, one chain of several): as the sequence (Q14145 whole entry) above

[14] = target: T1, Nuclear factor erythroid 2-related factor 2 (Homo sapiens); experiment: Activation of Nrf2 in human HepG2 cells assessed as increase in HO-1 expression level after 3 hrs by Western blot analysis; in short: as §1
[15] = target: T1, Nuclear factor erythroid 2-related factor 2 (Homo sapiens); experiment: as §3, with “100 nM Nrf2” for “10 uM GCL”, “TRG” for “BSO”; in short: as §4
[16] = target: T1, Nuclear factor erythroid 2-related factor 2 (Homo sapiens); experiment: Activation of Nrf2 in human HepG2 cells assessed as increase in HO-1 expression level at 5 uM by Western blot analysis; details: TDE = time-dependent effect; in short: as §1
[17] = target: Kelch-like ECH-associated protein 1 (Homo sapiens) (UniProt Q14145); experiment: Induction of keap1-dependent Nrf2 stabilization in human HepG2 cells assessed as upregulation of total Nrf2 level at 5 uM pretreated for 3 hrs followed by coincubation with 5 ug/ml cycloheximide for 24 hrs by Western blot analysis; in short: as §2
[18] = target: T1, Nuclear factor erythroid 2-related factor 2 (Homo sapiens); experiment: as §3, with “3” for “10”, “HO-1” for “GCL”, “ZnPP” for “BSO”; in short: as §4
[19] = target: T1, Nuclear factor erythroid 2-related factor 2 (Homo sapiens); experiment: as §3, with “400” for “10”, “DTT” for “GCL inhibitor BSO”; in short: as §4
[20] = target: T1, Nuclear factor erythroid 2-related factor 2 (Homo sapiens); experiment: Activation of Nrf2 in human HepG2 cells assessed as increase in nuclear Nrf2 expression level after 3 hrs by Western blot analysis; in short: as §1
[21] = target: T1, Nuclear factor erythroid 2-related factor 2 (Homo sapiens); experiment: Activation of Nrf2 in human HepG2 cells assessed as cytoprotection against t-BHP-induced oxidative cell death incubated for 24 hrs followed by compound removal with subsequent incubation with 900 uM of t-BHP for 6 hrs by MTT assay; in short: as §4

- Activity [1]: Active
- Activity [2]: Dose-dependent effect
- fold change (FC) [3]: 2.6
- Activity [4]: Active
- Activity [7]: Tde
- Activity [8]: Dose-dependent effect
- Activity [9]: Tde
- Activity [10]: inactive
- Activity [12]: inactive
- inhibition [13]: inactive
- Activity [14]: Active
- Activity [16]: Tde
- Activity [17]: Active
- Activity [20]: Dose-dependent effect
Compound: CC(C)(C(=O)/C=C/c1ccc(O)c(O)c1)C(=O)/C=C/c1ccc(O)c(O)c1
- Activity [5]: inactive
- Activity [6]: inactive
- Activity [11]: inactive
- Activity [15]: inactive
- Activity [18]: inactive
- Activity [19]: inactive
- Activity [21]: Dose-dependent effect
